Active and inactive are the calls of the source. The rule behind the calls is not given here.
Tests used:
U-937 = test: Cytotoxic activity against human U937 cells assessed as cell growth inhibition after 48 hrs by MTT assay; format: functional, cell-based; details: U-937, 48 h
Procedure, shortened: (§1)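 Log-phase cells (1.25-2.5×10^4/100 µl; RPMI 1640, HepG2 in high-glucose DMEM, 10% FBS) given compound in DMSO (final <0.1%), 0-50 µM, 48 h, 37 °C, 5% CO2. MTT 4 h, DMSO solubilization, OD 540 nm minus background; viability relative to untreated; IC50 by graphical extrapolation, ≥3 experiments in duplicate.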

HT-29 [1] = test: Induction of apoptosis in human HT-29 cells assessed as early apoptotic cells using annexin V-FITC/propidium iodide staining at IC50 after 12 hrs by flow cytometry (reference value: 0.1%); format: functional
Calf thymus DNA [2] = test: Binding affinity to calf thymus DNA assessed as conformational change at 50 uM after 2 hrs by circular dichroism analysis; format: nucleic-acid assay; details: Bos taurus
Procedure, shortened: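 CT-DNA (500 μg/mL) incubated alone or with 50 μM compound for 2 h at 37 °C in 50 mM Tris-HCl/NaCl buffer; CD spectra recorded for conformation, with the positive band at 275 nm and the negative band at 245 nm (B-form) monitored.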

HT-29 [3] = test: Induction of apoptosis in human HT-29 cells assessed as fragmentation using Hoechst 33258 dye at IC50 after 48 hrs by confocal microscopic analysis; format: functional, cell-based
Procedure, shortened: (§2)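 HT-29 (2.5×10^5 cells/ml) treated 48 h at 37 °C, 5% CO2, washed, fixed in 4% paraformaldehyde (4 °C, 30 min), stained with Hoechst 33258 (5 µg/ml final, 37 °C, 30 min, dark), mounted in 50% glycerol on poly-L-lysine slides; confocal imaging at 100×.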

HT-29 [4] = test: Cytotoxicity against human HT-29 cells assessed as cell viability after 48 hrs by MTT assay in presence of NAC; format: functional, cell-based; details: HT-29, 48 h
Procedure, shortened: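 HT-29 cells pre-incubated with 2.5 mM N-acetyl cysteine for 3 h, then exposed to compound and assayed for viability by MTT.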

MCF7 = test: Cytotoxic activity against human MCF7 cells assessed as cell growth inhibition after 48 hrs by MTT assay; format: functional, cell-based; details: MCF7, 48 h; procedure, shortened: as §1
HT-29 [5] = test: Induction of apoptosis in human HT-29 cells assessed as apoptotic bodies using Hoechst 33258 dye at IC50 after 48 hrs by confocal microscopic analysis; format: functional, cell-based; procedure, shortened: as §2
HT-29 [6] = test: Induction of apoptosis in human HT-29 cells assessed as increase in caspase-9 activity at IC50 after 48 hrs by colorimetric assay; format: functional, cell-based
HT-29 [7] = test: Induction of apoptosis in human HT-29 cells assessed as loss of mitochondrial membrane potential using JC-1 dye at IC50 after 24 hrs by flow cytometry (reference value: 1.75%); format: functional
Jurkat = test: Cytotoxic activity against human Jurkat cells assessed as cell growth inhibition after 48 hrs by MTT assay; format: functional, cell-based; procedure, shortened: as §1
HT-29 [8] = test: Induction of apoptosis in human HT-29 cells assessed as chromatin condensation using Hoechst 33258 dye at IC50 after 48 hrs by confocal microscopic analysis; format: functional, cell-based; procedure, shortened: as §2
HT-29 [9] = test: Induction of apoptosis in human HT-29 cells assessed as early apoptotic cells using annexin V-FITC/propidium iodide staining at IC50 after 48 hrs by flow cytometry (reference value: 0.1%); format: functional
HT-29 [10] = test: Induction of apoptosis in human HT-29 cells assessed as early apoptotic cells using annexin V-FITC/propidium iodide staining at IC50 by flow cytometry; format: functional, cell-based; details: TDE = time-dependent effect
HT-29 [11] = test: Induction of apoptosis in human HT-29 cells assessed as early apoptotic cells using annexin V-FITC/propidium iodide staining at IC50 after 24 hrs by flow cytometry (reference value: 0.1%); format: functional
HT-29 [12] = test: Induction of apoptosis in human HT-29 cells assessed as increase in caspase-3 activity at IC50 after 48 hrs by colorimetric assay; format: functional, cell-based
HepG2 = test: Cytotoxic activity against human HepG2 cells assessed as cell growth inhibition after 48 hrs by MTT assay; format: functional, cell-based; details: HepG2, 48 h; procedure, shortened: as §1
HT-29 [13] = test: Induction of apoptosis in human HT-29 cells assessed as reduction in Bcl2/Bax ratio at IC50 after 12 to 48 hrs by Western blotting; format: functional, cell-based
HT-29 [14] = test: Induction of apoptosis in human HT-29 cells assessed as late apoptotic cells using annexin V-FITC/propidium iodide staining at IC50 after 12 hrs by flow cytometry (reference value: 0.0%); format: functional
Calf thymus DNA [15] = test: Binding affinity to calf thymus DNA up to 2 hrs by absorption spectroscopy analysis; format: nucleic-acid assay; details: Bos taurus
Procedure, shortened: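 Compound stock in 60% ethanol/50 mM Tris-HCl/NaCl (pH 7.5), diluted in buffer, actual concentration set by molar extinction coefficient. CT-DNA held at 50 μg/ml (legend: 100 μg/mL) with varied compound, 37 °C, 2 h; UV-vis scanned 200-400 nm. θ from 260 nm absorbance; Kb as the reciprocal of ligand concentration at half-saturation of the isotherm.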

HT-29 [16] = test: Induction of apoptosis in human HT-29 cells assessed as late apoptotic cells using annexin V-FITC/propidium iodide staining at IC50 after 48 hrs by flow cytometry (reference value: 0.0%); format: functional
HT-29 [17] = test: Induction of apoptosis in human HT-29 cells assessed as ROS generation measured up to 15 mins by FACS analysis; format: functional, cell-based
Procedure, shortened: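 HT-29 (2.5×10^5/ml) exposed 0-2 h, washed, loaded with CM-H2DCFDA (5 μM in PBS) 30 min at 37 °C in the dark. DCF read by flow cytometry (ex 488/em 530 nm) on FSC/SSC-gated viable cells; mean fluorescence intensity, three independent experiments.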

HT-29 [18] = test: Cytotoxic activity against human HT-29 cells assessed as cell growth inhibition after 48 hrs by MTT assay; format: functional, cell-based; details: HT-29, 48 h; procedure, shortened: as §1
HT-29 [19] = test: Induction of apoptosis in human HT-29 cells assessed as increase in caspase-8 activity at IC50 after 48 hrs by colorimetric assay; format: functional, cell-based
HT-29 [20] = test: Induction of apoptosis in human HT-29 cells assessed as loss of mitochondrial membrane potential using JC-1 dye at IC50 after 48 hrs by flow cytometry (reference value: 1.75%); format: functional
HT-29 [21] = test: Induction of apoptosis in human HT-29 cells assessed as loss of mitochondrial membrane potential using JC-1 dye at IC50 after 12 hrs by flow cytometry (reference value: 1.75%); format: functional
PBMC = test: Cytotoxic activity against human PBMC cells assessed as cell growth inhibition after 48 hrs by MTT assay; format: cell-based; procedure, shortened: as §1
HT-29 [22] = test: Induction of apoptosis in human HT-29 cells assessed as cleavage of PARP at IC50 after 24 to 48 hrs by Western blotting; format: functional, cell-based
HT-29 [23] = test: Induction of apoptosis in human HT-29 cells assessed as late apoptotic cells using annexin V-FITC/propidium iodide staining at IC50 after 24 hrs by flow cytometry (reference value: 0.0%); format: functional
HT-29 [24] = test: Induction of apoptosis in human HT-29 cells assessed as membrane blebbing using Hoechst 33258 dye at IC50 after 48 hrs by confocal microscopic analysis; format: functional, cell-based; procedure, shortened: as §2
HT-29 [25] = test: Induction of apoptosis in human HT-29 cells assessed as late apoptotic cells using annexin V-FITC/propidium iodide staining at IC50 by flow cytometry; format: functional, cell-based; details: TDE = time-dependent effect

Which IC50 (U-937) does the source give for C=C(C)[C@@H]1CC[C@]2(C(=O)O)CC[C@]3(C)[C@H](CC[C@@H]4[C@@]5(C)CC[C@H](OC(=O)Cn6cc(CO)nn6)C(C)(C)[C@@H]5CC[C@]43C)[C@@H]12 here?
Its IC50 is > 50 µM.

What about the Activity (HT-29 [1]) of the same molecule?
The Activity was 14.1%.

What about the Activity (Calf thymus DNA [2]) of the same molecule?
The Activity was “inactive”.

And the Activity (HT-29 [3])?
Its Activity is “Active”.

What about the IC50 (HT-29 [4]) of the same molecule?
Its IC50 is 30.4 µM.

And the IC50 (MCF7)?
The IC50 was > 50 µM.

And the Activity (HT-29 [5])?
Its Activity is “Active”.

And the Activity (HT-29 [6])?
Its Activity is “Active”.

What about the Activity (HT-29 [7]) of the same molecule?
The Activity was 30.5%.

And the IC50 (Jurkat)?
The IC50 was 41.4 µM.

And the Activity (HT-29 [8])?
The Activity was “Active”.

And the Activity (HT-29 [9])?
Its Activity is 25.2%.

What about the Activity (HT-29 [10]) of the same molecule?
Its Activity is “tde”.

What about the Activity (HT-29 [11]) of the same molecule?
The Activity was 17.1%.

What about the Activity (HT-29 [12]) of the same molecule?
The Activity was “Active”.

And the IC50 (HepG2)?
Its IC50 is > 50 µM.

What about the Activity (HT-29 [13]) of the same molecule?
Its Activity is “Active”.

What about the Activity (HT-29 [14]) of the same molecule?
The Activity was 2%.

And the K (Calf thymus DNA [15])?
Its K is 8.38 ×10⁴ /M.

And the Activity (HT-29 [16])?
The Activity was 4.6%.

And the Activity (HT-29 [17])?
The Activity was “Active”.

And the IC50 (HT-29 [18])?
The IC50 was 14.9 µM.

And the Activity (HT-29 [19])?
The Activity was “inactive”.

What about the Activity (HT-29 [20]) of the same molecule?
Its Activity is 51.4%.

What about the Activity (HT-29 [21]) of the same molecule?
Its Activity is 16.5%.

What about the IC50 (PBMC) of the same molecule?
The IC50 was > 50 µM.

What about the Activity (HT-29 [22]) of the same molecule?
Its Activity is “Active”.

And the Activity (HT-29 [23])?
Its Activity is 3.2%.

And the Activity (HT-29 [24])?
Its Activity is “Active”.

What about the Activity (HT-29 [25]) of the same molecule?
Its Activity is “tde”.

Reference: ChEMBL document CHEMBL3611973, “Synthesis and biological evaluation of a novel betulinic acid derivative as an inducer of apoptosis in human colon carcinoma cells (HT-29)” (Eur J Med Chem, 2015)
